Measurements from ChEMBL document CHEMBL4392864, “Diketopiperazine-Type Alkaloids from a Deep-Sea-Derived Aspergillus puniceus Fungus and Their Effects on Liver X Receptor α” (J Nat Prod, 2019).
Calls of active or inactive are those of the source. No cut-off for these calls is given here.

Assays:
[1] = target: L-lactate dehydrogenase A chain (Homo sapiens) (UniProt P00338); assay: Inhibition of recombinant human LDHA expressed in Escherichia coli […] preincubated for 15 mins followed by substrate addition and measured after 60 mins
Pyricularia oryzae = assay: Antifungal activity against Pyricularia oryzae HNM 1003 assessed as growth inhibition at 0.6 mM measured after 48 hrs by microbroth dilution method; type: functional; conditions: HNM 1003, 48 h, read-out: GI
[2] = target: T1, Oxysterols receptor LXR-alpha (Homo sapiens, UniProt Q13133); assay: Transactivation of recombinant GAL4-fused human LXRalpha LBD (163 to 447 residues) expressed in human L02 cells measured after 24 hrs by luciferase reporter gene assay; type: cell-based
T1 sequence (Q13133 whole entry): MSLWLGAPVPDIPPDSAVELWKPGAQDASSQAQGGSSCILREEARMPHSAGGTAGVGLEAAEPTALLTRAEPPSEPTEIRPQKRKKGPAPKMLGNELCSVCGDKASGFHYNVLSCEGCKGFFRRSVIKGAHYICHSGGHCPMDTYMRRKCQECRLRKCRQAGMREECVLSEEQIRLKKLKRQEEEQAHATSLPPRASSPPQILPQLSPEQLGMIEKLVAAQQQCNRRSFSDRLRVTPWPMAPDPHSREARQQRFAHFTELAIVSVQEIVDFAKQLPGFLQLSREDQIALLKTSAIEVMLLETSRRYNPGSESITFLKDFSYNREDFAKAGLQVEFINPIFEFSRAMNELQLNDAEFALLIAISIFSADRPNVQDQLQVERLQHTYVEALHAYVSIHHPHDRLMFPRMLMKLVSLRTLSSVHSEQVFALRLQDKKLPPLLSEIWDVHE

[3] = test system: Colletotrichum gloeosporioides; assay: Antifungal activity against Colletotrichum gloeosporioides HNM 1003 assessed as growth inhibition at 0.6 mM measured after 48 hrs by microbroth dilution method; type: functional; conditions: HNM 1003, 48 h, read-out: GI
Summary of the method: (§1)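 Fungi were grown on PDA plates for 6−8 days at 30 °C, then the mycelia were moved into PD medium and filtered through cotton to give a spore suspension. Each well held PD medium, sample from a 10 mg/mL DMSO stock at about 0.6 mM, and spores (1 × 10^6 CFU). DMSO served as the negative control. OD600 was read at 0 and 48 h at 28 °C and percent growth inhibition calculated.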

[4] = target: Indoleamine 2,3-dioxygenase 1 (Homo sapiens, UniProt P14902); assay: Inhibition of recombinant human IDO1 expressed in Escherichia coli […] preincubated for 15 mins followed by substrate addition and measured after 60 mins
[5] = target: T2, Tyrosine-protein phosphatase non-receptor type 11 (Homo sapiens, UniProt Q06124); assay: (§2) Inhibition of recombinant human SHP2 expressed in Escherichia coli […] preincubated for 15 mins followed by substrate addition and measured after 60 mins
T2 sequence (Q06124 whole entry): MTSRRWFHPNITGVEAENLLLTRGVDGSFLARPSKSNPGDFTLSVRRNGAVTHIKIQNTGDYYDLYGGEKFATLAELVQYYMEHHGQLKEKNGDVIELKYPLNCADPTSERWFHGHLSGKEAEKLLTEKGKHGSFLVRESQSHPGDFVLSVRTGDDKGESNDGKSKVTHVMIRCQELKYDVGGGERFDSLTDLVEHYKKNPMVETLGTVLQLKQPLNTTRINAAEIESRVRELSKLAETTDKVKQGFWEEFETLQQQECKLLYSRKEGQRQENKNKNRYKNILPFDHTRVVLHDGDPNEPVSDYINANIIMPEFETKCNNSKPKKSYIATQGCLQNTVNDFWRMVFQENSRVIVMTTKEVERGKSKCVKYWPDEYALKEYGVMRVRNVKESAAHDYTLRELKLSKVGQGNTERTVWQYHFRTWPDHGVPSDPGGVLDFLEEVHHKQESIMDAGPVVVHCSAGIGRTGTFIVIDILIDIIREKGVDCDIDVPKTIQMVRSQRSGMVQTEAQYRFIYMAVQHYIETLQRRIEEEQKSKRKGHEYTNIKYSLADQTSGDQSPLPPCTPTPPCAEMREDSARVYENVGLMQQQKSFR
Summary of the method: (§3)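 Recombinant human phosphatases were expressed in E. coli and purified. Enzyme and compound were preincubated for 15 min at room temperature in pH 6.5 buffer (50 mM HEPES, 100 mM NaCl, 1 mM EDTA, 1 mM DTT). Buffer containing 50 mM pNPP was then added and the mix incubated for 60 min at 37 °C. Product p-nitrophenol was read at 405 nm. Assays were run in triplicate and IC50 derived.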

[6] = target: T3, Tyrosine-protein phosphatase non-receptor type 2 (Homo sapiens, UniProt P17706); assay: (§4) Inhibition of recombinant human TCPTP expressed in Escherichia coli […] preincubated for 15 mins followed by substrate addition and measured after 60 mins; summary of the method: as §3
T3 sequence (P17706 whole entry): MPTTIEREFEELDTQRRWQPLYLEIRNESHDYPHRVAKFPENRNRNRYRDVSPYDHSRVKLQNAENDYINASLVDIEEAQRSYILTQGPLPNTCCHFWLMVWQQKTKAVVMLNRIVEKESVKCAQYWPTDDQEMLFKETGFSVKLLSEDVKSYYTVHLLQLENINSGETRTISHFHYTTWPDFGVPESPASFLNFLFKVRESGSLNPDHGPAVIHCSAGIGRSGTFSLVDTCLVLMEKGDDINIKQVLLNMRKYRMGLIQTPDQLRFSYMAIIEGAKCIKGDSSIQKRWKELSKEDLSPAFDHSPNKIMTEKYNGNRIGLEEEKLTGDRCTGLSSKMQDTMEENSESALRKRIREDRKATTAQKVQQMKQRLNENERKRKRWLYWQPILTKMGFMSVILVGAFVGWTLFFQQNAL

Fusarium oxysporum = assay: Antifungal activity against Fusarium oxysporum HNM 1003 assessed as growth inhibition at 0.6 mM measured after 48 hrs by microbroth dilution method; type: functional; conditions: HNM 1003, 48 h, read-out: GI; summary of the method: as §1
Curvularia australiensis = assay: Antifungal activity against Curvularia australiensis BY01 assessed as growth inhibition at 0.6 mM measured after 48 hrs by microbroth dilution method; type: functional; conditions: BY01, 48 h, read-out: GI; summary of the method: as §1
[7] = target: T4, Tyrosine-protein phosphatase non-receptor type 1 (Homo sapiens, UniProt P18031); assay: (§5) Inhibition of recombinant human PTP1B expressed in Escherichia coli […] preincubated for 15 mins followed by substrate addition and measured after 60 mins; summary of the method: as §3
T4 sequence (P18031 whole entry): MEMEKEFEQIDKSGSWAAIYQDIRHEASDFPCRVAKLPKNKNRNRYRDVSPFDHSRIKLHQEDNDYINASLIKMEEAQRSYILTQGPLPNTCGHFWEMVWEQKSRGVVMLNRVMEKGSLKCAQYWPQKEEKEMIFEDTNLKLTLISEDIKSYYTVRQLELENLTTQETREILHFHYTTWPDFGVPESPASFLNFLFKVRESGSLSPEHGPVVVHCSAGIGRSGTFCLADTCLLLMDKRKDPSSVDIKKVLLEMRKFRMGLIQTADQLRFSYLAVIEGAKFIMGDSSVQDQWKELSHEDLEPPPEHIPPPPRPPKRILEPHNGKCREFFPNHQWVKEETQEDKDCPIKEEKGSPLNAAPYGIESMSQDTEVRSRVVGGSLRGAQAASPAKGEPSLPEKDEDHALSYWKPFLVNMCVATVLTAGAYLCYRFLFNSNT

[8] = target: T5, Tyrosine-protein phosphatase non-receptor type 9 (Homo sapiens, UniProt P43378); assay: (§6) Inhibition of recombinant human MEG2 expressed in Escherichia coli […] preincubated for 15 mins followed by substrate addition and measured after 60 mins; summary of the method: as §3
T5 sequence (P43378 whole entry): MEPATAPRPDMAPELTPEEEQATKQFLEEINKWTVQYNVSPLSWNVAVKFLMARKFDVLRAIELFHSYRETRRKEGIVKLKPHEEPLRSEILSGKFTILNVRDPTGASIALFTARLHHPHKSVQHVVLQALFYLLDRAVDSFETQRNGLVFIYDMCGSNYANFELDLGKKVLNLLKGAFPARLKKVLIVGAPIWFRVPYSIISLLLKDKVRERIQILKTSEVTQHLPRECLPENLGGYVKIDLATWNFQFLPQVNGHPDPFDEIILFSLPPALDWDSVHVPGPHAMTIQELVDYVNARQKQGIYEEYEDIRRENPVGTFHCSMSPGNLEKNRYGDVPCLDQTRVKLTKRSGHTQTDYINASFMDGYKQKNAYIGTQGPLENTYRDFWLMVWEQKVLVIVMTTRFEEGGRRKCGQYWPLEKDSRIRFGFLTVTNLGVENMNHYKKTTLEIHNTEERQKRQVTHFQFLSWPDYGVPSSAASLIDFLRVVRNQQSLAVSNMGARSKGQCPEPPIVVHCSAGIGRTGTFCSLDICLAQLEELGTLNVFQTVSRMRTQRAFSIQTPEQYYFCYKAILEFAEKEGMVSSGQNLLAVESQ

[9] = target: Tyrosine-protein phosphatase non-receptor type 6 (Homo sapiens, UniProt P29350); assay: Inhibition of recombinant human SHP1 expressed in Escherichia coli […] preincubated for 15 mins followed by substrate addition and measured after 60 mins; summary of the method: as §3
Tyrosine-protein phosphatase non-receptor type 6, sequence (P29350 whole entry): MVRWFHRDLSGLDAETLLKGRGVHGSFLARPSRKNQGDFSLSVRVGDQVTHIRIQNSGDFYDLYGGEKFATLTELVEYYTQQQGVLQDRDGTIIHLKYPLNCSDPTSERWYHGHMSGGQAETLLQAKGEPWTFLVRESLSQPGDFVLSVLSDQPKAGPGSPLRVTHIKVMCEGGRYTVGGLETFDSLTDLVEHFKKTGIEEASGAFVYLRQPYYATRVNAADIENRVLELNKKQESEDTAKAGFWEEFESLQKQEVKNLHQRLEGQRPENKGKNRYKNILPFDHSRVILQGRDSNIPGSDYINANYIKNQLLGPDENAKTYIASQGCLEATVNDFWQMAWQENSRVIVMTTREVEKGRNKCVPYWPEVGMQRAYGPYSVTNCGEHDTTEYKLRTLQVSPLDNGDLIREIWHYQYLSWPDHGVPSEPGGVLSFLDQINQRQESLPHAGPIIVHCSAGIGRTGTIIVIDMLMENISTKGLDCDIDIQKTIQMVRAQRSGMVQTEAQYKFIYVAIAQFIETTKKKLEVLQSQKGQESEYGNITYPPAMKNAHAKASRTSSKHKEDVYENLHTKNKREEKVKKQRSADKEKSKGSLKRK

[10] = target: T6, Tyrosine-protein phosphatase non-receptor type 11 (Homo sapiens) (UniProt Q06124); assay: as §2; summary of the method: as §3
T6 sequence (whole entry): T2 sequence (Q06124 whole entry)

[11] = target: T7, Tyrosine-protein phosphatase non-receptor type 2 (Homo sapiens) (UniProt P17706); assay: as §4; summary of the method: as §3
T7 sequence (whole entry): T3 sequence (P17706 whole entry)

[12] = target: T8, Tyrosine-protein phosphatase non-receptor type 1 (Homo sapiens) (UniProt P18031); assay: as §5; summary of the method: as §3
T8 sequence (whole entry): T4 sequence (P18031 whole entry)

[13] = target: T9, Tyrosine-protein phosphatase non-receptor type 9 (Homo sapiens) (UniProt P43378); assay: as §6; summary of the method: as §3
T9 sequence (whole entry): T5 sequence (P43378 whole entry)

| Structure (SMILES) | inhibition [1] | inhibition of growth at 600 µM (Pyricularia oryzae) [%] | EC50 [2] [µM] | inhibition of growth at 600 µM [3] [%] | IC50 [4] [µM] | IC50 [5] [µM] | IC50 [6] [µM] | inhibition of growth at 600 µM (Fusarium oxysporum) [%] | inhibition of growth at 600 µM (Curvularia australiensis) [%] | IC50 [7] [µM] | IC50 [8] [µM] | IC50 [9] [µM] | inhibition [4] | inhibition [10] | inhibition [11] | inhibition [12] | inhibition [13] | inhibition [9] |
| --- | --- | --- | --- | --- | --- | --- | --- | --- | --- | --- | --- | --- | --- | --- | --- | --- | --- | --- |
| CC[C@@H](C)C1=C2N=C3OC=CC=C[C@]3(OC)C(=O)N2[C@@H](Cc2ccccc2)C(=O)N1 | inactive | < 50 | 41 | < 50 | 14 to 87 | 14 to 87 | 14 to 87 | < 50 | < 50 | 14 to 87 | 14 to 87 | 14 to 87 |  |  |  |  |  |  |
| CO[C@]1(Cc2ccccc2)NC(=O)[C@@H](C)n2c1nc1c(O)cccc1c2=O | inactive | < 50 | 5.1 | < 50 |  |  |  | < 50 | < 50 |  |  |  | inactive | inactive | inactive | inactive | inactive | inactive |
| C[C@@H]1C(=O)N/C(=C\c2ccccc2)c2nc3c(c(=O)n21)C=CC=CO3 | inactive | < 50 | 50 | < 50 |  |  |  | < 50 | < 50 |  |  |  | inactive | inactive | inactive | inactive | inactive | inactive |
| C[C@@H]1C(=O)N[C@@](O)(Cc2ccccc2)c2nc3c(O)cccc3c(=O)n21 | inactive | < 50 | 1.7 | < 50 |  |  |  | < 50 | < 50 |  |  |  | inactive | inactive | inactive | inactive | inactive | inactive |
